# Out of some 370,000 compounds screened, about 1,200 (0.32%) were called active.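 How the source made its calls: active means inhibition above the mean of all tested compounds plus 3 SD, set per campaign (cut at about 25% in these data); inactive means the rest.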 Many of the other results were omitted from the sample, so actives are more common in it than they were.
# Target: Tyrosyl-DNA phosphodiesterase 2 (Homo sapiens) (UniProt O95551)
# Test: human TDP2 enzyme inhibitors, primary screen, biochemical, epi absorbance, recombinant enzyme (AID 720702);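 further: 0% = DMSO with enzyme and 100% = buffer with substrate but no TDP2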
# Conditions: recombinant TDP2, T5PNP hydrolysis, p-nitrophenol absorbance 415 nm; at 12.8 µM; hits give high values
# Summary of the method: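 Test system: Human TDP2 enzyme | Reagent: 5 mM T5PNP | Compound dosing: 12.8 µM single point, 1% DMSO | Incubation: Enzyme reaction with compound for 2 h at 37 °C | Technique: p-Nitrophenol epi absorbance | Read-out: % inhibition relative to enzyme-containing and enzyme-free wells | Benchmarks: High control without enzyme, low control DMSO plus TDP2 | Replicates: Singlicate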
# Tyrosyl-DNA phosphodiesterase 2 (Homo sapiens), sequence (O95551 whole entry, looked up): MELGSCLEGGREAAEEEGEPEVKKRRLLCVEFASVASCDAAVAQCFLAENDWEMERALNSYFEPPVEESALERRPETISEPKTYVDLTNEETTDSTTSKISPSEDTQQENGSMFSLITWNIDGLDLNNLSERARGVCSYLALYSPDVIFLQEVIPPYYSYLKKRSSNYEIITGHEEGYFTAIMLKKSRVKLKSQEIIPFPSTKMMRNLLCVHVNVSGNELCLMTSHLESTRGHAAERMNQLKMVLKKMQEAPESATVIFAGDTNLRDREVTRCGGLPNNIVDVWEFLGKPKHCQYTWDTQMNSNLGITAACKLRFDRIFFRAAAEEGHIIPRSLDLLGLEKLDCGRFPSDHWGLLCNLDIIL
row,SMILES,inhibition
1,NS(=O)(=O)c1ccc(CCNC(=O)c2nc(CS(=O)(=O)c3ccc(Cl)cc3)no2)cc1,-7.74% (inactive)
2,Cc1ccc(CCNC(=O)C2CCN(S(=O)(=O)N3CCCC3)CC2)cc1,3.54% (inactive)
3,COc1cccc(NC(=O)C2C(c3ccccc3)C2(Cl)Cl)c1 (centres undefined),0.37% (inactive)
4,CCOC(=O)c1c(C)[nH]c2c1-c1ccccc1C(=O)C2=O,55.1% (active)
5,CCc1ccc(NC2Nc3cc(C)nn3S2)cc1 (centres undefined),-7.9% (inactive)
6,C=CCN1C(=O)[C@H](CC(=O)N2CCN(C(=O)OCC)CC2)[C@@]2(C(=O)OCC)CCCC=C12,4.51% (inactive)
7,O=C(c1ccccc1)c1ccc(-c2ccccc2C(=O)NC2CCCCN(Cc3ccc(Cl)cc3)C2=O)cc1 (centres undefined),15.2% (inactive)
8,COCCn1nnnc1C(c1ccccc1Cl)N1CCN(c2ccccc2OC)CC1 (centres undefined),-10.8% (inactive)
9,O=C(OCC(=O)N1CCOCC1)c1ccc(N2CCOCC2)c([N+](=O)[O-])c1,-4.23% (inactive)
10,COC(=O)CC1CCc2cc(C)cc(C(CC(C)C)NC(=O)[C@H](CC(C)C)NC(=O)OCc3ccccc3)c2O1 (some centres undefined),-0.76% (inactive)
11,O=C(Cn1ncc2c3ccccc3n(Cc3ccccc3)c2c1=O)NCCCN1CCOCC1,12.7% (inactive)
12,CCCCCc1ccc(-c2ccc(OCC)cc2)nc1,-8.17% (inactive)
13,CCOC(=O)N1CCC(c2cc(=O)n(-c3ccccc3)[nH]2)CC1,79.4% (active)
14,COc1ccc(Cl)cc1NC(=O)CN1CCN(C(=O)N2CCOCC2)CC1,5.78% (inactive)
15,C=CCc1cc(C)ccc1OCCCn1ccnc1,-6.81% (inactive)
16,O=C(CCl)N(Cc1cccc([N+](=O)[O-])c1)c1cccc(Cl)c1,-6.43% (inactive)
17,CC1CCCC(NC(=O)c2cc(S(=O)(=O)N3CCCCC3)ccc2Cl)C1C (centres undefined),5.78% (inactive)
18,COC(=O)[C@H](C(C)C)N(CCCc1cn(Cc2ccccc2)nn1)S(=O)(=O)c1ccc(F)cc1Br,-3.1% (inactive)
19,Cc1cc(S(=O)(=O)NC2CCCCC2)ccc1OCC(=O)NCc1cccnc1,-6.47% (inactive)
20,CCCCC1=CC2=CC(=O)C(C)(OC(=O)CC)C(=O)C2=CN1CCCOC(C)C (centres undefined),13.3% (inactive)
21,CCN(CC)CCN1C(=O)C2C(C(=O)Nc3ccc(Br)cc3)C3C=CC2(O3)C1C(=O)NC1CCCCC1 (centres undefined),27.5% (active)
22,Cc1ccc(S(=O)(=O)NNC(=S)NC(C)(C)C)cc1,0.38% (inactive)
23,CCOC(=O)c1c(C)oc(C)c(C(=O)OCC)c1=O,-25% (inactive)
24,CCOc1c(Br)cc(/C=C2\C(=O)N(CCC#N)N=C2C)cc1OC,59.9% (active)
25,COc1cccc(CNC(=O)C2CCCN(c3nc4ccccc4o3)C2)c1OC (centres undefined),-1.52% (inactive)
26,O/N=C(\C[n+]1ccccc1)c1ccc(Br)cc1,-4.49% (inactive)
27,COc1cc(CCC(=O)OCC(=O)Nc2cccc(S(N)(=O)=O)c2)cc(OC)c1OC,-0.17% (inactive)

row,SMILES,inhibition
1,CC1Cc2nc(SCC(=O)Nc3ccccc3F)n(C)c(=O)c2S1 (centres undefined),9.78% (inactive)
2,Cc1cc(C)n2ncc(C(=O)Nc3ccc4c(c3)OCCO4)c2n1,-3.81% (inactive)
3,C=CCO/N=C(\C)c1c(O)c(C)c(-c2ccccc2)n(-c2ccccc2)c1=O,-4.01% (inactive)
4,CSc1ccccc1OCc1cc(C(=O)N(C)CCc2c(C)n[nH]c2C)no1,6.82% (inactive)
5,COC(=O)C1CN(CCc2ccccc2)CCS(=O)(=O)N1Cc1cccc(Cl)c1 (centres undefined),6.91% (inactive)
6,CC(C)N1C(=O)C2C(C(=O)NC3CCCCC3)C3C=CC2(O3)C1C(=O)NC1CCCC1 (centres undefined),3.15% (inactive)
7,COc1ccc(C2CC=C(C(=O)O)C(c3ccccc3F)N2S(=O)(=O)c2ccc(C)cc2)cc1OC (centres undefined),-4.62% (inactive)
8,Cc1ccc(-n2c(SCC(=O)Nc3ccc(S(=O)(=O)Nc4nccs4)cc3)nnc2-c2cccnc2)cc1,-18.4% (inactive)
9,CN(C)c1ccc(N/C=C/C(=O)C(F)(F)F)cc1,40.7% (active)
10,CCN(CC)CCCN=C(N)N,1.59% (inactive)
11,Cc1ccc(-n2c(COc3ccccc3)nnc2SCC(=O)Nc2ccc3c(c2)OCCO3)cc1,-5.97% (inactive)
12,CCOC(=O)C1=C(C)OC(N)=C(C#N)C1c1cncc(-c2ccc(F)cc2)c1 (centres undefined),2.25% (inactive)
13,O=C1CC(c2ccc3c(c2)OCO3)N=C2N(CC3CC3)C/C(=C/c3ccccc3)N12 (centres undefined),7.53% (inactive)
14,CCOC(=O)c1cccc(NC(=O)CN(C)S(=O)(=O)c2ccc(-c3cocn3)s2)c1,-8.94% (inactive)
15,CCc1ccc(-c2nn(-c3ccccc3)cc2CSC(=N)N)cc1,-12% (inactive)
16,O=C(CSc1nc2sc3c(c2c(=O)n1-c1ccccc1)CCCC3)NN=Cc1ccc(OCc2ccccc2)cc1,8.18% (inactive)
17,NS(=O)(=O)c1cc(C(=O)OCC(=O)NNC(=O)c2ccccc2)ccc1Cl,-0.47% (inactive)
18,CCCCNC(=O)CCn1nc(-c2ccc(Cl)cc2)ccc1=O,29.2% (active)
19,Cc1nn(-c2ccccc2)c2c1C(c1ccc(F)cc1)C(C#N)=C(N)O2 (centres undefined),78.5% (active)
20,O=C(N[C@H](C(=O)N1CCC[C@H]1C(=O)NCCc1ccccc1Cl)c1ccccc1)c1ccccc1,3.26% (inactive)
21,COc1ccccc1CCNC(=O)C(=O)NCCC1CCCCN1S(=O)(=O)c1cccs1 (centres undefined),-2.28% (inactive)
22,CC1=NN(c2ccc(Cl)c(C(=O)O)c2)C(=O)/C1=C/c1ccc(-c2ccccc2[N+](=O)[O-])o1,36.1% (active)
23,CCc1ccc(OCC(=O)OC(C)C(=O)NC2CC2)cc1 (centres undefined),-6.8% (inactive)
24,O=C(C1CCCN1S(=O)(=O)c1ccccc1)N1CCc2ccccc2C1 (centres undefined),-6.17% (inactive)
25,Cc1ccccc1Cn1c2ccccc2c2cnn(CC(=O)NCc3ccco3)c(=O)c21,24.5% (active)
26,CC1=C2C(=O)OC(c3ccoc3)C2(C)CCC1 (centres undefined),-14.5% (inactive)
27,COc1ccc(C(=O)C(C)OC(=O)c2cccc(S(=O)(=O)Nc3c(C)n(C)n(-c4ccccc4)c3=O)c2)cc1 (centres undefined),-13.4% (inactive)
